The results in this text go back to ChEMBL document CHEMBL1125330, “N-substituted pyrazino[2,3-c][1,2,6]thiadiazine 2,2-dioxides. A new class of diuretics” (J Med Chem, 1992).

The species named for data set [1] is Rattus norvegicus. Briefly: Mean urinary output in rats (Control/Drug treatment value); value 24.0/36.5. Format: ADME, organism-based, Urine. The settings on record: in vivo. An outline of the steps: (§1)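 Water-loaded male Sprague-Dawley rats (HC/CFY, 175-200 g), eight per group, deprived of food and water 18 h. Single oral gavage of 20-25 mg/kg (some 10 mg/kg) in 1% CMC/0.1% Tween 80, then distilled water 2.5 mL/100 g bw po. Cumulative urine over 6 h in metabolic cages; mean mL/6 h/kg bw vs vehicle group.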

The species named for data set [2] is Rattus norvegicus. Briefly: Mean sodium excretion in rats (Control/Drug treatment value); value 0.52/2.02. The class given is ADME, organism-based. The settings on record: in vivo.
The species named for data set [3] is Rattus norvegicus. In words: Mean urinary output in rats (Control/Drug treatment; value 23.3/29.9. Format: ADME, organism-based, Urine. The settings on record: in vivo.
The test system of data set [4] is Rattus norvegicus. Briefly: Post dosing time interval of maximum activity. Format: functional. An outline of the steps:
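Interval of peak activity taken from timed urine collections (0-1, 1-2, 2-3, 3-4, 4-6 h) after a single oral dose in water-loaded fasted rats, […]. Urine volume and Na+ excretion followed over time.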

The subject of data set [5] is Rattus norvegicus. Briefly: Mean sodium excretion in rats when compound administered at 0 mg/kg po and vehicle dosed at 0 umol/kg. Format: ADME, organism-based. On the set-up: dose 0 mg/kg, route oral. The conditions noted are these: in vivo. An outline of the steps: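 Male Sprague-Dawley rats (HC/CFY, 175-200 g) fasted and water-deprived 18 h before and during the test. Dosed by gavage at 2.5-160 mg/kg in 1% carboxymethyl cellulose/0.1% Tween 80, 0.5 mL/100 g bw. Immediately hydrated with water (2.5 mL/100 g bw, po). Urine collected 6 h in metabolic cages; Na+ and K+ by flame photometry; mean mequiv/6 h/kg bw; nonpaired Student t-test.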

The species named for data set [6] is Rattus norvegicus. Briefly: Dose required to produce increase in 50 % in urine production vs control groups. Format: functional. The conditions noted are these: Rattus norvegicus, Urine. In outline: (§2)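 Male Sprague-Dawley rats (HC/CFY, 175-200 g), fasted and water-deprived 18 h before and during the test. Compound dosed by gavage in 1% carboxymethyl cellulose/0.1% Tween 80, then water load 2.5 mL/100 g bw po. Urine collected 6 h in metabolic cages; Na+ by flame photometry. Effective doses vs vehicle controls derived by linear regression of dose-response data.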

Data set [7] is filed under the species Rattus norvegicus. The conditions noted are these: in vivo, po, 80 mg/kg.
Data set [8] concerns Rattus norvegicus. Briefly: Mean urinary output in rats when compound administered at 0 mg/kg po and vehicle dosed at 0 umol/kg. The settings on record: in vivo. On the set-up: dose 0 mg/kg, route oral. The class given is ADME, organism-based, Urine. An outline of the steps:
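Water-loaded male Sprague-Dawley rats (HC/CFY, 175-200 g) fasted and without water for 18 h. Oral gavage of 2.5-160 mg/kg in 1% CMC with 0.1% Tween 80, then distilled water 2.5 mL/100 g po. Urine collected 6 h in metabolic cages, mean output in mL/6 h/kg bw. Unpaired Student t-test against vehicle; dose-response by linear regression.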

The species entered for data set [9] is Rattus norvegicus. Briefly: Dose required to produce increase in 200 % in urine production vs control groups. The class given is functional. An outline of the steps: as §2
Data set [10] has as its system Rattus norvegicus. In words: Mean potassium excretion in rats when compound administered at 0 mg/kg po and vehicle dosed at 0 umol/kg. Format: ADME, organism-based. On the set-up: dose 0 mg/kg, route oral. The conditions noted are these: in vivo. An outline of the steps: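 Male Sprague-Dawley rats (HC/CFY, 175-200 g), no food or water for 18 h before and during the test. Single gavage dose (2.5-160 mg/kg; vehicle 1% carboxymethyl cellulose/0.1% Tween 80, 0.5 mL/100 g bw), then distilled water 2.5 mL/100 g bw po. Individual metabolic cages, 6 h urine. K+ by flame photometry, Cl- colorimetric, as mequiv/6 h/kg bw; unpaired Student t-test vs control.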

Data set [11] deals with Rattus norvegicus. Briefly: Dose required to produce an excretion of 2 mequiv of Na+/kg bw/6h vs control groups. The class given is functional. An outline of the steps:
as §2

Data set [12] is filed under the species Rattus norvegicus. In words: Mean sodium excretion in rats (Control/Drug treatment value); value 0.48/0.95. The conditions noted are these: in vivo. Format: ADME, organism-based.
Data set [13] is filed under the species Rattus norvegicus. Briefly: Mean urinary output in rats (Control/Drug treatment value); value 25.4/33.8. The conditions noted are these: in vivo. Format: ADME, organism-based, Urine. In outline: as §1

`CCc1nc2c(nc1C)C(N)=NS(=O)(=O)N2C` gave a V in the data set filed under Rattus norvegicus [1] of 1.5. This compound gave a Na in the data set listed under Rattus norvegicus [2] of 3.9.

On to `CCN1c2nc(C(F)(F)F)c(C(F)(F)F)nc2C(N)=NS1(=O)=O`, for which the V in the data set listed under Rattus norvegicus [3] stood at 1.3.

Consider `NS(=O)(=O)c1cc(C(=O)O)c(NCc2ccco2)cc1Cl` [FUROSEMIDE], for which the Time in the data set on Rattus norvegicus [4] amounted to 1 h. The Na with Rattus norvegicus [5] is 0.39 m equiv 6hr-1 kg-1 (body weight)-1. In the data set filed under Rattus norvegicus [6], it took a dose of 12.1 mg/kg to reach the 50% effect level (ED50). The V in the data set listed under Rattus norvegicus [7] is 75.5 ml 6hr-1 (kg of body weight)-1; in the data set on Rattus norvegicus [8], 24.04 ml 6hr-1 (kg of body weight)-1. In the data set filed under Rattus norvegicus [9], this compound came in with an ED200 of 70.59 mg/kg. The K with Rattus norvegicus [10] is listed as 0.47 m equiv 6hr-1 kg-1 (body weight)-1. In addition, in the data set on Rattus norvegicus [11], the ED2 came out at 12.95 mg/kg.

Consider `CCc1nc2c(nc1CC)N(CC)S(=O)(=O)N=C2N`, for which, in the data set listed under Rattus norvegicus [12], the Na was 2. Also, the V in the data set filed under Rattus norvegicus [13] was found to be 1.3.
